Bioassay records (PubChem BioAssay)
Tb hexokinase = Trypanosoma brucei hexokinase 1 inhibitors, primary screen, biochemical, G6PDH-coupled NADH absorbance, MLSCN library. recombinant TbHK1, G6PDH-coupled NADH A340. inhibition, % at 10 µM. 220,000 tested, 0.11% active;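 active means inhibition of 50% or more in the single-dose primary screen; inactive means inhibition below 50%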
Diaphorase inh = diaphorase inhibitors and chemical oxidizers, primary screen, counter-screen for diaphorase-coupled primary assays, biochemical, uHTS, resorufin fluorescence. diaphorase resazurin-to-resorufin fluorescence, NADH, 16 min; bacterial (C. kluyveri) enzyme, not human. inhibition, % at 20 µM. 190,000 tested, 0.69% active. AID 1217, 2008;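 active means primary screen inhibition at 20 µM above a set limit, cut at about 50% in these data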;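 further: plate controls were DMSO with full reaction for no effect and wells lacking NADH for full effect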
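Test system: bacterial diaphorase enzyme (C. kluyveri); Quantity: 0.14 U/mL diaphorase, enzyme working solution; Times: reaction incubation of 16 min at room temperature; Measured by: fluorescence of resorufin formed from resazurin, Ex 544/Em 590 nm; Benchmarks: positive control minus NADH, DMSO neutral control.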
PfGluPho inh = PfG6PD enzyme inhibitors, primary screen, biochemical, fluorescence intensity, uHTS; glucose-6-phosphate dehydrogenase-6-phosphogluconolactonase (Plasmodium falciparum 3D7); 350,000 tested, 0.78% active; PfGluPho enzyme, NADPH resazurin-diaphorase fluorescence; inhibition, % at 20 µM;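 active means inhibition reaching at least a set limit at 20 µM in the primary screen, cut at about 59% in these data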;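 further: 0% = DMSO wells with substrate and 100% = DMSO wells lacking glucose-6-phosphate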
HKDC1 inh = HKDC1 hexokinase inhibitors, primary screen, biochemical, fluorescence, uHTS; 340,000 tested, 0.16% active; recombinant HKDC1, G6PDH/diaphorase resazurin coupled fluorescence; inhibition, % at 20 µM; Q2TB90;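 active means inhibition above about 35% when tested at 20 µM, limit read from the data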;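 further: plate controls were DMSO wells with enzyme for no effect and DMSO wells lacking enzyme for full effect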
Target sequence (Q2TB90 whole entry, looked up): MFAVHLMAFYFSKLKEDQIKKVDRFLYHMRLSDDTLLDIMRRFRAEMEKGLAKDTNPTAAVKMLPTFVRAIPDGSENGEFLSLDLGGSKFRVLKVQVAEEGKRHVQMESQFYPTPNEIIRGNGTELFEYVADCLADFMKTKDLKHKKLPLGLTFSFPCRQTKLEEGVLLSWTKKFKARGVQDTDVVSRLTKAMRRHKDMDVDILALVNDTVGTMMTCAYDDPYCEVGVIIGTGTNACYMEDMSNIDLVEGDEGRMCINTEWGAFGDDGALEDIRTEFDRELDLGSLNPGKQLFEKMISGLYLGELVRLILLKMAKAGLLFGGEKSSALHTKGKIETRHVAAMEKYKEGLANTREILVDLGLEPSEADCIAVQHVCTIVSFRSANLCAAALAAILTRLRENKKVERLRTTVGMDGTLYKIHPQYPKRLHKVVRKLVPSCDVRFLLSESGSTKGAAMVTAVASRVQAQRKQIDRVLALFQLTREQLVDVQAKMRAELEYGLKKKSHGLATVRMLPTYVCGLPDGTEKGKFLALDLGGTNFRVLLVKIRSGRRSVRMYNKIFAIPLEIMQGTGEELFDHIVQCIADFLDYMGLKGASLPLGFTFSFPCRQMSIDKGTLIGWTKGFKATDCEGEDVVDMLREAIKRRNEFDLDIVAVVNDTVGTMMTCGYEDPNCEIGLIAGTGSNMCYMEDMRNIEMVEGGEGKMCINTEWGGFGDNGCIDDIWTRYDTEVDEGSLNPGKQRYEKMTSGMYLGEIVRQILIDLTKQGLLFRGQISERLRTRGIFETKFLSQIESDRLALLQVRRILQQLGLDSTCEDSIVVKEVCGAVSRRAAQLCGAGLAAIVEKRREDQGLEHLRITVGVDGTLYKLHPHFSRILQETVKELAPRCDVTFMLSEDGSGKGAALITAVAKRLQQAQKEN
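Test system: HK5 enzyme. Quantity: 5 µg/mL HK5 final. Reagent: glucose and ATP substrates. Schedule: 90 min reaction incubation at room temperature, dark. Technique: resazurin-to-resorufin fluorescence via G6PDH and diaphorase coupling, 525/613 nm. Control set: DMSO wells with and without enzyme mix.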
G6PDH counter = L. mesenteroides G6PDH inhibitors, counter-screen for G6PDH-coupled screening assays, biochemical, Leuconostoc mesenteroides enzyme | inhibition, % at 5 µM | 200,000 tested, 0.12% active | Purified L. mesenteroides G6PDH, diaphorase/resazurin coupled fluorescence, 45 min | glucose-6-phosphate dehydrogenase [Leuconostoc mesenteroides]; in the data active means inhibition above about 50%
* marks the source's active call; other numbers are inactive results; . = not tested or not shown. A selection: hits, their analogues and other compounds. The true share with any hit is near 1.2%.

SMILES	Tb hexokinase	Diaphorase inh	PfGluPho inh	HKDC1 inh	G6PDH counter
COC1=C(N)C(=O)c2nc(-c3nc(C(=O)O)c(C)c(-c4ccc(OC)c(OC)c4O)c3N)ccc2C1=O	-6	68*	93*	4	56*
CCN(CC(=O)Nc1c(F)cccc1F)C(=O)c1ccc2ccccc2n1	.	.	-5	-9	.
O=C(CCn1c(=O)c2cccn2c2cccnc21)N1CCN(c2cccc(Cl)c2)CC1	.	.	-9	1	.
CN=c1scc(-c2cccs2)n1/N=C/c1ccccc1O	23	19	6	4	-2
CCCn1c(=S)[nH]c2ccccc2c1=O	-2	19	9	-10	14
Cc1cccc(-n2c(C)c(-c3ccccc3)[nH]c2=S)c1	.	.	47	-5	.
Cc1ccc2[nH]c(=O)c(CN(Cc3cccs3)S(=O)(=O)c3ccc4c(c3)OCCO4)cc2c1	4	16	5	-13	10
CC1SC(c2ccc(F)cc2)N(CCc2ccccc2)C1=O (stereo not drawn)	.	.	-9	0	.
O=C(CSc1nccc(-c2cccs2)n1)Nc1cccc(Cl)c1Cl	8	.	8	0	.
Cc1ccc(S(=O)(=O)NCCC(=O)NCC(c2cccs2)N2CCOCC2)cc1 (stereo not drawn)	.	.	-13	-6	.
CC(=O)n1cc([C@H]2C=C(C(=O)N3CCN(Cc4ccc5c(c4)OCO5)CC3)O[C@@H](OCCCCO)C2)c2ccccc21	-11	56*	-8	3	18
N#CC1(NC(=O)COc2ccc3ccc(=O)oc3c2)CCCCC1	.	.	-3	0	.
COc1cccc(C(=Cc2ccc([N+](=O)[O-])cc2)C(=O)O)c1	.	.	-21	.	.
CN(Cc1ccccc1)C(=O)C1CCN(S(=O)(=O)c2cccc3nsnc23)CC1	.	.	-7	-1	.
Cc1cccn2c(=O)cc(COC(=O)C(C)Oc3ccccc3)nc12 (stereo not drawn)	.	.	-2	0	.
CC(CN1CCOCC1)OC(=O)c1ccc(Br)cc1 (stereo not drawn)	-3	34	14	2	57*
Oc1c(Cl)c(Cl)c2ncccc2c1Cl	.	.	7	1	.
S=c1[nH]nc(-c2ccco2)n1/N=C/C=C/c1ccccc1	0	57*	21	2	1
Cc1ccc(S(=O)(=O)N2CCOCC2)cc1NC(=O)CN(C)CC(=O)Nc1cccc(F)c1	.	.	-4	.	.
CCCC[C@@H]1C=C(C(=O)O)[C@H](c2ccc(C#N)cc2)N1S(=O)(=O)c1ccc(C)cc1	.	.	-2	15	.
CCCCCCCCn1c(N2CCN(c3cccc(Cl)c3)CC2)nc2c1c(=O)[nH]c(=O)n2C	-1	12	6	-5	17
CCOC(=O)N1CCN(C(=O)C2CCN(C(=O)c3ccccc3C)CC2)CC1	.	.	117*	0	.
Cc1ccc(Cc2c(-c3ccccc3)nc3cc(C)ccn23)cc1	.	.	23	.	.
O=C(O)c1cccc(NS(=O)(=O)c2ccc(-c3ccc(S(=O)(=O)Nc4cccc(C(=O)O)c4)cc3)cc2)c1	3	51*	-39	0	0
COc1cc(C(F)(F)F)ccc1C(=O)NCCc1ccco1	.	.	-3	0	.
SMILES	Tb hexokinase	Diaphorase inh	PfGluPho inh	HKDC1 inh	G6PDH counter
COc1ccc2[nH]c(=O)c(CNc3ccccc3OC)cc2c1	-12	.	69*	21	.
O=c1/c(=C\c2cc([N+](=O)[O-])cc([N+](=O)[O-])c2O)sc2nc3ccccc3n12	60*	50*	46	33	-3
O=C(NCCCO)Nc1ccc2nc(-c3ccco3)c(-c3ccco3)nc2c1	-7	60*	.	.	29
Cc1cc(Br)ccc1-n1[nH]c(C)c(C=Nc2cccc3nsnc23)c1=O	-3	61*	19	6	15
COc1cccc(CC(=O)Nc2ccc(F)c(S(=O)(=O)N3CCOCC3)c2)c1	.	.	-5	2	.
Cc1cc(C)n2nc(C(=O)OCC(=O)NC3CCS(=O)(=O)C3)nc2n1 (stereo not drawn)	.	.	13	.	.
CCCn1c(/N=C/c2ccccc2O)nc2ccccc21	4	10	12	-2	10
CCOC(=O)C1=C(O)c2ccccc2C(=O)/C1=C\c1ccc(CC)cc1	-5	33	94*	59*	-22
O=c1[nH]c2ccc(N=Cc3c(O)ccc4cc(Br)ccc34)cc2[nH]1	-3	55*	28	8	8
CCN(CCCNC(=O)CNC(=O)c1nn(-c2ccc(OC)c(OC)c2)c(=O)c2ccccc12)c1ccccc1	.	.	-2	1	.
O=C(CCN1C(=O)C2C3CCC(C3)C2C1=O)Nc1cccc(Cl)c1 (stereo not drawn)	.	.	-21	-7	.
COc1ccc(C(=O)CSc2nnc(-c3ccco3)c(-c3ccco3)n2)cc1	-1	62*	46	6	19
O=c1oc2c(O)c(O)cc3c(=O)oc4c(O)c(O)cc1c4c23	66*	86*	30	54*	28
c1cc(Nc2ncnc3sc4c(c23)CCC4)ccn1	-15	15	8	-3	10
CCOC(=O)c1c2ccc(OCC(=O)N/N=C/c3ccc(C)cc3)cc2n2ccccc12	-3	61*	26	2	48
O=C(CN1C(=O)/C(=C2/SC(=S)N(CCS(=O)(=O)O)C2=O)c2ccccc21)Nc1cccc(C(F)(F)F)c1	.	.	16	36*	.
CCO[C@@H]1OC(C(=O)N2CCN(Cc3ccc4c(c3)OCO4)CC2)=C[C@H](c2cn(C(C)=O)c3ccccc23)[C@H]1CCCO	-14	56*	11	3	18
O=C(NCc1ccncc1)C(=O)NCC1OCCN1S(=O)(=O)c1ccccc1 (stereo not drawn)	.	.	-7	.	.
CCC1=NN2C(=N)/C(=C/c3c(C)nn(-c4ccccc4)c3Cl)C(=O)N=C2S1	-16	6	-20	-1	-5
CCn1c(NC(=O)c2ccccc2F)c(-c2cccs2)c(=O)c2ccccc21	-34	.	0	-4	.
COC(=O)c1ccc(-n2c(C)cc(C(=O)CCl)c2C)cc1	5	-3	-4	26	2
Cc1ccccc1-c1cc2c(nn1)-c1ccccc1C2=O	-13	65*	-5	9	53*
COc1cccc(N2CCN(C(=O)CCCCCNc3nc(=S)[nH]c4ccccc34)CC2)c1	-2	25	18	1	-4
N=c1c(C(=O)NCc2ccc(F)cc2)cc2c(=O)n3ccccc3nc2n1Cc1ccco1	-10	51*	24	6	-7
Clc1ccc(C2=NNC(=NCc3ccc4c(c3)OCO4)SC2)cc1	-5	3	44	-17	-26
Cn1cnc([N+](=O)[O-])c1Sc1ncnc2nc[nH]c12	-15	.	9	-2	.
CC1(C)N([O-])c2cc([N+](=O)[O-])ccc2[N+]1=O	-11	.	70*	20	.
Oc1ccc(CNc2ccccc2)c2cccnc12	-8	86*	-31	-5	25
